An excerpt weighted towards active compounds, which were near 0.79% of everything screened.
mIAP inh: inhibitors of mouse IAP, primary screen, biochemical, luminescence, uHTS; inhibition, % at 10 µM; hit rate 0.2% among 330,000; intestinal alkaline phosphatase [Mus musculus]; purified mouse IAP, CDP-Star luminescence, 30 min;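 active = inhibition of at least 40% at 10 µM in the primary screen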
hIAP block: human IAP inhibitors, primary screen, biochemical, luminescence, uHTS; Intestinal-type alkaline phosphatase (Homo sapiens), P09923; purified IAP, CDP-Star luminescence, 30 min; inhibition, % at 10 µM; hit rate 0.12% among 330,000; AID 2544, 2010;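 active = inhibition reaching a set limit with compound at 10 µM in the primary screen, cut at about 35% in these data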
Target sequence (P09923 whole entry, looked up): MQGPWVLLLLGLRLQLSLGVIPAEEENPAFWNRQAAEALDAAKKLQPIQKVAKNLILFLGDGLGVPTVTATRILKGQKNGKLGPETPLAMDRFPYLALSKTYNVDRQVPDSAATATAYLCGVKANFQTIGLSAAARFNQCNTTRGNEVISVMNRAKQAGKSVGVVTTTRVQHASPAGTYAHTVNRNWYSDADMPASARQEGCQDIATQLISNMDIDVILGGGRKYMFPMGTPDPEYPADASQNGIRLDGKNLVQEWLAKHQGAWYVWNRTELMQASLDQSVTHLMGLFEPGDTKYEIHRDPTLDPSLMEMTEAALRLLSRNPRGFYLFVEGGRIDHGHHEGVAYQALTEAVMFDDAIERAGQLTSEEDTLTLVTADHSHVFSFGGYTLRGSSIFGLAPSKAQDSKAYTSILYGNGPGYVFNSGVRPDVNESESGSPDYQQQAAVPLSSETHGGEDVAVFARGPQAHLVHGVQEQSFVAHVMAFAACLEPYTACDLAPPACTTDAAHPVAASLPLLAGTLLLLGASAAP
bIAP inhibitor: bovine intestinal alkaline phosphatase inhibitors, primary screen, selectivity assay for TNAP inhibitor project, biochemical, bovine IAP, CDP-star luminescence | purified bovine IAP, 30 min | alkaline phosphatase, intestinal [Bos taurus] | 190,000 tested, under 10 active | inhibition, % at 20 µM;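 active = over 50% inhibition of intestinal alkaline phosphatase at 20 µM in the single-dose screen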
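test system = bovine IAP enzyme | medium = DEA buffer 100 mM, pH 9.8, with MgCl2 1.0 mM, ZnCl2 0.02 mM | detection = luminescence | dosing = single compound dose of 20 µM, 2% DMSO final | incubation = 30 min reaction at room temperature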
mIAP activ: activators of mouse IAP, primary screen, biochemical, luminescence, uHTS; intestinal alkaline phosphatase [Mus musculus]; muIAP, CDP-Star luminescence, 30 min; active compounds read high; 1 = vehicle-only enzyme signal, 0 = enzyme-free wells; activation factor at 10 µM; hit rate 0.24% among 330,000; AID 2805, 2010;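 active = activation factor of at least 2 at 20 µM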
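System: mouse IAP enzyme. Reagent: CDP-Star chemiluminescent phosphatase substrate. Benchmarks: DMSO wells, no-enzyme wells. Times: 30 min enzyme-substrate-compound incubation at room temperature. Detection: luminescence from enzymatic CDP-Star hydrolysis. Doses: test compounds delivered from DMSO solution.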
bIAP act: bovine intestinal alkaline phosphatase activators, primary screen, biochemical, bovine IAP, CDP-star luminescence; alkaline phosphatase, intestinal [Bos taurus]; purified bovine IAP, 30 min; active compounds read high; fold of DMSO-control signal, blank-subtracted; activation factor at 20 µM; hit rate 0.17% among 200,000; AID 1016, 2008;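 active = activation factor of 2 or more at 20 µM, a signal rise over negative controls twice the positive control's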
hIAP act: human IAP activators, primary screen, biochemical, luminescence, uHTS; activation factor at 10 µM; AID 2524, 2010; hit rate 0.16% among 330,000; purified human IAP, CDP-Star luminescence, 30 min; active compounds read high; 1 = vehicle-only enzyme, 0 = enzyme-free background;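 active = activation factor of the enzyme at least 2-fold when tested at 20 µM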
mIAP inh conf: inhibitors of mouse IAP, confirmation, biochemical, luminescence, single concentration; shares compounds with mIAP inh; purified mouse IAP, CDP-Star luminescence, 30 min; inhibition, % at 10 µM; AID 434971, 2010; hit rate 4.7% among 11,000;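 active = inhibition of at least 40% at 10 µM in either of the two replicates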
Numbers stand for hits; 0 = inactive; - = no result shown.

SMILES	mIAP inh	hIAP block	bIAP inhibitor	mIAP activ	bIAP act	hIAP act	mIAP inh conf
Cc1nc2c3ccccc3nc(NNC(=O)CCC(=O)NC3CCCC3)n2n1	0	0	0	0	0	0	-
COc1cccc(NC(=S)NC(=O)/C=C/c2ccco2)c1	0	0	-	0	-	0	-
Cc1ccc(NC(=O)c2cc(-c3cc(Cl)ccc3O)n[nH]2)cc1C	0	0	-	0	-	0	-
CC(NC(=O)Nc1ccc(Cl)cc1)c1ccc2c(c1)OCO2 (stereo unspecified)	0	0	-	2.8	-	0	0
COc1cc(OC)cc(C(=O)N[C@H](C(=O)NCc2ccccc2)C(C)C)c1	0	0	-	0	-	0	-
O=C(/C=C\c1ccco1)NC(=S)Nc1ccccc1O	59	0	-	0	-	0	72
C=CCn1c(SCC(=O)c2ccc(O)c(O)c2)nnc1-c1cccnc1	57	0	-	0	-	0	63
CCOc1ccc(CCNC(=O)c2cc(-c3ccccc3)c(N3CCOCC3)s2)cc1	0	0	-	3.22	-	0	0
C/C=C(\C)C(=O)NCCN1C2=NC[C@@H](Cc3ccccc3)N2C[C@@H]1Cc1ccc(OC)cc1	0	0	-	0	-	0	-
CCc1cc(Cn2nc(-c3ccccc3)cc2C(=O)NCc2cccc(C(F)(F)F)c2)on1	0	0	-	3.4	-	0	0
O=S(=O)(Nc1ccc2c(c1)OCCO2)c1cccs1	0	0	0	0	0	0	-
CC1CCN(Cc2cc(=O)oc3ccc4ccccc4c23)CC1	0	0	-	0	-	0	-
CC(C)(C)c1ccc(C(=O)Nc2ccc(NC(=O)C(=O)O)cc2)o1	0	0	0	0	0	0	-
CSc1ncccc1C(=O)N1CCN(S(=O)(=O)c2ccccc2)CC1	0	0	-	0	-	0	-
CC1(C(=O)NNC(=O)c2ccc(=O)oc2)CC1Br (stereo unspecified)	77	0	-	0	-	0	71
O=C(O)C(Cc1c[nH]c2ccccc12)NS(=O)(=O)c1ccc(Cl)c(C(F)(F)F)c1 (stereo unspecified)	0	0	-	0	-	0	-
O=C(N/N=C/c1ccc(OC(=O)c2ccccc2Cl)cc1)c1cc(O)cc(O)c1	47	0	-	0	-	0	61
C#CCOCCOCCOCCNc1nc(N2CCN(C(=O)CCCCCCCCCCNC(=O)[C@H]([C@@H](C)CC)n3cc(CCCCCN)nn3)CC2)nc(N2CCN(C(=O)CCCCCCCCCCNC(=O)[C@@H]([C@H](C)O)n3cc(C)nn3)CC2)n1	0	0	-	2.13	-	0	0
COC(=O)/C=C1/C(=O)N/C(=N\c2nc(C)cc(C)n2)N1c1ccc(OC)cc1	0	0	0	0	0	0	-
Cn1nc([N+](=O)[O-])nc1S(C)(=O)=O	44	0	0	0	0	0	59
Nc1nnc(CC(=O)N/N=C/c2cc([N+](=O)[O-])cc(Br)c2O)s1	48	0	0	0	0	0	46
Cc1ccc(N2C(=O)/C(=C/c3ccco3)SC2=S)cc1	49	0	0	0	0	0	60
Nc1nnc(-c2ccco2)s1	60	0	0	0	0	0	66
NS(=O)(=O)c1ccc(N=Nc2c[nH]c(=O)c(O)c2)cc1	68.4	0	-	0	-	0	81.1
CNC[C@@H]1Oc2ccc(NC(=O)Nc3cccc4ccccc34)cc2C(=O)N([C@@H](C)CO)C[C@@H]1C	0	0	-	4.25	-	0	0
SMILES	mIAP inh	hIAP block	bIAP inhibitor	mIAP activ	bIAP act	hIAP act	mIAP inh conf
Nc1ccc(O)c2ccccc12	0	0	-	0	-	0	-
COc1cc(/C=N/N2C(=O)CSC2=S)ccc1O	52	0	0	0	0	0	65
CC(=O)c1cc(C(=O)N2CCCC(C(=O)c3ccc(Cl)cc3)C2)cs1 (stereo unspecified)	0	0	-	0	-	0	-
O=C(CSc1ccc2ccccc2n1)NCCCN1CCCC1=O	0	0	-	0	-	0	-
O=C(CCN1C(=O)/C(=C\c2ccco2)SC1=S)Nc1ccc(C(=O)O)c(O)c1	56	0	-	0	-	0	76
Cc1cc(C)cc(NC(=O)Nc2cc(S(=O)(=O)N(C)C)ccc2C)c1	0	0	-	4.9	-	0	0
CC(C)[C@H](NC(=O)c1ccccc1)C(=O)OCC(=O)Nc1ncc(Cl)cc1Cl	0	0	-	0	-	0	-
Cc1cc(/C=N/n2cnnc2)c(C)n1-c1ccc(Cl)cc1	0	0	0	0	0	0	-
COc1cc(NC(=O)C2CC(=O)N(CCc3ccc(F)cc3)C2)cc(OC)c1OC (stereo unspecified)	0	0	-	0	-	0	-
COc1cc(/C=C2/CC/C(=C/c3ccc(O)c(OC)c3)C2=O)ccc1O	0	0	-	0	-	0	-
CCSC(=O)N(CC)CC(=O)Nc1c(CC)cccc1CC	0	0	0	0	0	0	-
O=C(O)CCCCCNS(=O)(=O)c1ccc2c3c(cccc13)C(=O)N2	0	0	-	0	-	0	-
N#Cc1c(-c2ccccc2)nc(N2CCCCCC2)[nH]c1=O	0	0	0	0	0	0	-
COc1cc(/C=N/NC(=O)c2cc(O)cc(O)c2)ccc1OC(=O)c1ccccc1	50	0	-	0	-	0	57
COc1cccc(CNC(=O)CCNS(=O)(=O)c2ccc3[nH]c(=O)oc3c2)c1	49	0	-	0	-	0	77
O=C(/C=C/c1ccco1)NC(=S)Nc1cccc(C(=O)O)c1	48	0	-	0	-	0	63
O=C(CN1C(=O)c2cccc3cccc1c23)NC1CCCCC1	0	0	-	0	-	0	-
O=C(NCc1ccco1)c1cc2c(s1)CSC2	45.2	0	0	0	0	0	45.4
